Holding throughout (type): functional
Test [1] concerns Staphylococcus aureus. In words: Upregulation of blaZ gene expression in methicillin-resistant Staphylococcus aureus ATCC 43300 at 50 uM by RT-PCR method.
The test system of test [2] is Staphylococcus aureus. The experiment in a line: Upregulation of mecA gene expression in methicillin-resistant Staphylococcus aureus ATCC 43300 at 50 uM by RT-PCR method.
Test [3] relates to Staphylococcus aureus. In words: Upregulation of blaZ gene expression in methicillin-resistant Staphylococcus aureus USA100 at 50 uM by RT-PCR method.
In test [4] the test system is Staphylococcus aureus. The experiment in a line: Upregulation of mecA gene expression in methicillin-resistant Staphylococcus aureus COL at 50 uM by RT-PCR method.
Test [5] relates to Staphylococcus aureus. In words: Upregulation of mecA gene expression in methicillin-resistant Staphylococcus aureus USA100 at 50 uM by RT-PCR method.
The test system of test [6] is Staphylococcus aureus. In words: Potentiation of oxacillin induced antibacterial activity against methicillin-resistant Staphylococcus aureus USA300 harboring stk1 deletion mutant co-transfected with a plasmid bearing stk1 assessed as fold change in oxacillin MIC at 25 uM after 18 hrs by CLSI protocol based broth microdilution assay.
The test system of test [7] is Staphylococcus aureus. The experiment in a line: Potentiation of ceftazidime induced antibacterial activity against methicillin-resistant Staphylococcus aureus USA300 assessed as ceftazidime MIC at 25 uM after 18 hrs by CLSI protocol based broth microdilution assay. On the technique in general: In broth dilution the organism is exposed to a series of concentrations in liquid medium.

For test [8], the system named is Staphylococcus aureus. The experiment in a line: Potentiation of cefoxitin induced antibacterial activity against methicillin-resistant Staphylococcus aureus USA100 assessed as fold change in cefoxitin MIC at 25 uM after 18 hrs by CLSI protocol based broth microdilution assay.
Test [9] deals with Staphylococcus aureus. The experiment in a line: Upregulation of mecA gene expression in methicillin-resistant Staphylococcus aureus COL at 25 uM by RT-PCR method.
The test system of test [10] is Staphylococcus aureus. The experiment in a line: Potentiation of ampicillin induced antibacterial activity against methicillin-resistant Staphylococcus aureus COL assessed as ampicillin MIC at 25 uM after 18 hrs by CLSI protocol based broth microdilution assay.
Test [11] deals with Staphylococcus aureus. The experiment in a line: Upregulation of blaZ gene expression in methicillin-resistant Staphylococcus aureus USA100 at 25 uM by RT-PCR method.
The subject of test [12] is Staphylococcus aureus. In words: Potentiation of oxacillin induced antibacterial activity against methicillin-resistant Staphylococcus aureus USA300 harboring stk1 deletion mutant co-transfected with a plasmid bearing stk1 assessed as oxacillin MIC at 25 uM after 18 hrs by CLSI protocol based broth microdilution assay.
For test [13], the system named is Staphylococcus aureus. In words: Potentiation of methicillin induced antibacterial activity against methicillin-resistant Staphylococcus aureus ATCC 43300 assessed as methicillin MIC at 25 uM after 18 hrs by CLSI protocol based broth microdilution assay.
Test [14] has as its system Staphylococcus aureus. The experiment in a line: Potentiation of oxacillin induced antibacterial activity against methicillin-resistant Staphylococcus aureus ATCC 43300 assessed as oxacillin MIC at 25 uM after 18 hrs by CLSI protocol based broth microdilution assay.
Test [15] relates to Staphylococcus aureus. In words: Potentiation of methicillin induced antibacterial activity against methicillin-resistant Staphylococcus aureus USA300 assessed as methicillin MIC at 25 uM after 18 hrs by CLSI protocol based broth microdilution assay.
Test [16] relates to Staphylococcus aureus. The experiment in a line: Potentiation of oxacillin induced antibacterial activity against methicillin-resistant Staphylococcus aureus ATCC 43300 assessed as fold change in oxacillin MIC at 25 uM after 18 hrs by CLSI protocol based broth microdilution assay.
For test [17], the system named is Staphylococcus aureus. The experiment in a line: Potentiation of ampicillin induced antibacterial activity against methicillin-resistant Staphylococcus aureus USA300 assessed as ampicillin MIC at 25 uM after 18 hrs by CLSI protocol based broth microdilution assay.
Test [18] has as its system Staphylococcus aureus. The experiment in a line: Potentiation of cefoxitin induced antibacterial activity against methicillin-resistant Staphylococcus aureus USA300 assessed as cefoxitin MIC at 25 uM after 18 hrs by CLSI protocol based broth microdilution assay.
Test [19] has as its system Staphylococcus aureus. In words: Potentiation of methicillin induced antibacterial activity against methicillin-resistant Staphylococcus aureus USA100 assessed as methicillin MIC at 25 uM after 18 hrs by CLSI protocol based broth microdilution assay.
Test [20] deals with Staphylococcus aureus. In words: Potentiation of ceftazidime induced antibacterial activity against methicillin-resistant Staphylococcus aureus USA100 assessed as fold change in ceftazidime MIC at 25 uM after 18 hrs by CLSI protocol based broth microdilution assay.
Test [21] relates to Staphylococcus aureus. The experiment in a line: Potentiation of methicillin induced antibacterial activity against methicillin-resistant Staphylococcus aureus USA300 assessed as fold change in methicillin MIC at 25 uM after 18 hrs by CLSI protocol based broth microdilution assay.
Test [22] deals with Staphylococcus aureus. In words: Potentiation of ampicillin induced antibacterial activity against methicillin-resistant Staphylococcus aureus USA100 assessed as ampicillin MIC at 25 uM after 18 hrs by CLSI protocol based broth microdilution assay.
Test [23] relates to Staphylococcus aureus. In words: Potentiation of oxacillin induced antibacterial activity against methicillin-resistant Staphylococcus aureus USA300 harboring stk1 deletion mutant assessed as fold change in oxacillin MIC at 25 uM after 18 hrs by CLSI protocol based broth microdilution assay.
Test [24] deals with Staphylococcus aureus. In words: Potentiation of oxacillin induced antibacterial activity against methicillin-resistant Staphylococcus aureus assessed as fold decrease in mecA gene expression at 25 uM by RT-qPCR analysis. In outline:
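Fold dampening is the relative mRNA level of the gene, normalised to 16S rRNA, in oxacillin-treated cells divided by that in cells cotreated with oxacillin plus carbazole. Carbazole was used at 25 or 50 μM, as given in each line.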
(Real-time PCR tracks product formation cycle by cycle.)

Test [25] has as its system Staphylococcus aureus. The experiment in a line: Potentiation of ampicillin induced antibacterial activity against methicillin-resistant Staphylococcus aureus USA300 assessed as fold change in ampicillin MIC at 25 uM after 18 hrs by CLSI protocol based broth microdilution assay.
Test [26] deals with Staphylococcus aureus. The experiment in a line: Upregulation of mecA gene expression in methicillin-resistant Staphylococcus aureus USA100 at 25 uM by RT-PCR method.
The subject of test [27] is Staphylococcus aureus. The experiment in a line: Potentiation of methicillin induced antibacterial activity against methicillin-resistant Staphylococcus aureus USA100 assessed as fold change in methicillin MIC at 25 uM after 18 hrs by CLSI protocol based broth microdilution assay.
In test [28] the test system is Staphylococcus aureus. The experiment in a line: Potentiation of methicillin induced antibacterial activity against methicillin-resistant Staphylococcus aureus COL assessed as methicillin MIC at 25 uM after 18 hrs by CLSI protocol based broth microdilution assay.
For test [29], the system named is Staphylococcus aureus. The experiment in a line: Potentiation of oxacillin induced antibacterial activity against methicillin-resistant Staphylococcus aureus USA300 assessed as oxacillin MIC at 25 uM after 18 hrs by CLSI protocol based broth microdilution assay.
Test [30] has as its system Staphylococcus aureus. In words: Potentiation of ceftazidime induced antibacterial activity against methicillin-resistant Staphylococcus aureus COL assessed as fold change in ceftazidime MIC at 25 uM after 18 hrs by CLSI protocol based broth microdilution assay.
Test [31] relates to Staphylococcus aureus. In words: Potentiation of ceftazidime induced antibacterial activity against methicillin-resistant Staphylococcus aureus ATCC 43300 assessed as fold change in ceftazidime MIC at 25 uM after 18 hrs by CLSI protocol based broth microdilution assay.
The subject of test [32] is Staphylococcus aureus. In words: Potentiation of cefoxitin induced antibacterial activity against methicillin-resistant Staphylococcus aureus USA300 assessed as fold change in cefoxitin MIC at 25 uM after 18 hrs by CLSI protocol based broth microdilution assay.
For test [33], the system named is Staphylococcus aureus. The experiment in a line: Upregulation of blaZ gene expression in methicillin-resistant Staphylococcus aureus ATCC 43300 at 25 uM by RT-PCR method.
The subject of test [34] is Staphylococcus aureus. In words: Upregulation of mecA gene expression in methicillin-resistant Staphylococcus aureus ATCC 43300 at 25 uM by RT-PCR method.

This note sets out measurements from ChEMBL document CHEMBL5046302, “Identification and Evaluation of Brominated Carbazoles as a Novel Antibiotic Adjuvant Scaffold in MRSA” (2022).

One may read the MIC as the smallest concentration in the dilution series that meets the test's criterion for growth inhibition.

Calls of active or inactive are those of the source.

As to `Brc1cccc2c1[nH]c1ccccc12`, the result in [1], in test [2], in [3], in [4] and in test [5] was inactive.
Turning to `Brc1cccc2[nH]c3ccccc3c12`, the “fold change (FC)” value in test [6] was 8; in test [8], 4; in [16] it was 4; in [20], 1; in test [21] it was 4; in test [23] it was 1. The “fold change (FC)” value in [24] was 4; in [25], 4; in test [27] it was 16; in test [30], 1; in test [31] it was 2; in test [32] it was 4. The minimal inhibitory concentration (MIC) in [7] is 256 µg/mL; in test [10], 32 µg/mL; in test [12] it was 0.5 µg/mL; in test [13], 4 µg/mL; in [14], 4 µg/mL; in [15], 8 µg/mL. Also, the minimal inhibitory concentration (MIC) in [17] was 2 µg/mL; in test [18] it was 8 µg/mL; in test [19], 32 µg/mL; in test [22] it was 8 µg/mL; in test [28] it was 1020 µg/mL; in [29] it was 8 µg/mL. Besides, the result in test [9], in [11], in [26], in test [33] and in test [34] was inactive.
